According to paper PMC6210075 (ACS Omega, 2018):

How the values were obtained:
human sEH [1] = target: T1, human sEH (Homo sapiens, UniProt P34913); test: sEH fluorescent inhibition assay; assay type: biochemical; conditions: compared to PF-750
T1 sequence (P34913 1-555): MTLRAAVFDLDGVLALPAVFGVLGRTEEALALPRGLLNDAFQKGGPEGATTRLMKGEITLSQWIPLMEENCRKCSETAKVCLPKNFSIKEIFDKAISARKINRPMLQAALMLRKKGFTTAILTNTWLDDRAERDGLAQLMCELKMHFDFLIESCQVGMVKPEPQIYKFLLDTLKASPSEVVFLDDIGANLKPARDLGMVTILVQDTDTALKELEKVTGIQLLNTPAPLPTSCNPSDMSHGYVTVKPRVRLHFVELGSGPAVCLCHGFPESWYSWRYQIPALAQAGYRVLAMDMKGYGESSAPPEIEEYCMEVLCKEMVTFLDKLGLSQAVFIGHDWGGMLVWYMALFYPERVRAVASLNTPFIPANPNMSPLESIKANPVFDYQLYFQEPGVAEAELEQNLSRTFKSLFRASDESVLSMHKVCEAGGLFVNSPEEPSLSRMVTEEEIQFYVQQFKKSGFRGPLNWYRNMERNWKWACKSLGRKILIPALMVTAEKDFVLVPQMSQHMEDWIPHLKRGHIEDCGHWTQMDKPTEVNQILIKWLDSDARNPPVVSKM

human FAAH [2] = target: T2, human FAAH (Homo sapiens, UniProt O00519); test: FAAH fluorescent inhibition assay; assay type: biochemical; conditions: for decrease in activity/potency toward FAAH: compared to PF-750
T2 sequence (O00519 1-579): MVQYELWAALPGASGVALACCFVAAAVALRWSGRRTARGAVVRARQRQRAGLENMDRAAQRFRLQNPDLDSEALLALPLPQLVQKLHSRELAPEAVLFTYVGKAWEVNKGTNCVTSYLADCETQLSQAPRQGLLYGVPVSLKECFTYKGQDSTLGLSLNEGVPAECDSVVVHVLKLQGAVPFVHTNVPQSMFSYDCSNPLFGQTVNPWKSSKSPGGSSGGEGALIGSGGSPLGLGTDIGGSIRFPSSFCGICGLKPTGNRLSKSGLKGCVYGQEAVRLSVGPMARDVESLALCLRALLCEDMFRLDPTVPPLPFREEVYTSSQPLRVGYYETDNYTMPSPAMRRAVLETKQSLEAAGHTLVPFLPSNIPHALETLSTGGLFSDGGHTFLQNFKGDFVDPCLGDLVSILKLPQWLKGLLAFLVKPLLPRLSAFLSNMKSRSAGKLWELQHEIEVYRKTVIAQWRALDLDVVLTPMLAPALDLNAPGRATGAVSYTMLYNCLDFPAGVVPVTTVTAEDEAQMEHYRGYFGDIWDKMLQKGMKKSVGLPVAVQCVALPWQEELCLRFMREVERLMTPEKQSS

mouse FAAH = target: T3, mouse FAAH (Mus musculus, UniProt O08914); test: FAAH fluorescent inhibition assay, mouse crude tissue homogenate; assay type: biochemical; conditions: FAAH IC50 (5 min pre-incubation)
T3 sequence (O08914 1-579): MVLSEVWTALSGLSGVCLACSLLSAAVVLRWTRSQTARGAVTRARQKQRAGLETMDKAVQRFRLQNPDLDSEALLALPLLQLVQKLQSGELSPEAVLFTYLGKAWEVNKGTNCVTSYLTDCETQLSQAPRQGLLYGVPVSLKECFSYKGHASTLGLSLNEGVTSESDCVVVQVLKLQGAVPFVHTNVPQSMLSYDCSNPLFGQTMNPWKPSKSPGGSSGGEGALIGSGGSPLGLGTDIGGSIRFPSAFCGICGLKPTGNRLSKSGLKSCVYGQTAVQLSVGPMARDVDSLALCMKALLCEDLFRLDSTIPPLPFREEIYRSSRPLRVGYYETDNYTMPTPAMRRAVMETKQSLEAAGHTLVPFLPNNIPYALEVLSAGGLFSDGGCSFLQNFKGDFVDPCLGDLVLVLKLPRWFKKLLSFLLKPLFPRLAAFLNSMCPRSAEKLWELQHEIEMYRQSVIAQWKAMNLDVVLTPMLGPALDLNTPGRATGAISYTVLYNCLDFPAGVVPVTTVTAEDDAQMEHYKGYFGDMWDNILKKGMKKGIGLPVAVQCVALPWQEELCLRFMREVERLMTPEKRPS

rat FAAH = target: T4, rat FAAH (Rattus norvegicus, UniProt P97612); test: FAAH fluorescent inhibition assay, rat brain microsomes; assay type: biochemical; conditions: FAAH IC50 (5 min pre-incubation), 5 min pre-incubation
T4 sequence (P97612 1-579): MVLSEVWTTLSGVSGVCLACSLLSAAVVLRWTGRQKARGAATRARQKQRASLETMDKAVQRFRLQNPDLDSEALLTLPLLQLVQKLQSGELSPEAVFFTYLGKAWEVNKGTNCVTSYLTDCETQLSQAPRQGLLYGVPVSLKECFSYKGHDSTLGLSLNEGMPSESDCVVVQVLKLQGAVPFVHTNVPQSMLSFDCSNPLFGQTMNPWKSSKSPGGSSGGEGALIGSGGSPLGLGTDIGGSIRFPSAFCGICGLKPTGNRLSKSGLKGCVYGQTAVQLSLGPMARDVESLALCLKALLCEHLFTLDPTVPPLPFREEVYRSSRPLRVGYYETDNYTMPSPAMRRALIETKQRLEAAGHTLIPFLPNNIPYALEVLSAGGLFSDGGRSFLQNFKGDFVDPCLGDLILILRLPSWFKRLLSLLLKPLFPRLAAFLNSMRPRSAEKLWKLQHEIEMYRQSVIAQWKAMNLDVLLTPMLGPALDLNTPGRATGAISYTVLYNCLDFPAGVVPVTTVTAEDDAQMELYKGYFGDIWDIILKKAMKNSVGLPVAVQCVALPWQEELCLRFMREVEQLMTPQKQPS
Method in brief: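 Rat brain microsomes: tissue homogenized in 20 mM phosphate (pH 7.4, 5 mM EDTA), spun at 9000g for 20 min, then 100 000g for 1 h, and stored at −80 °C. OMP (100 μM final) in 0.1 M sodium phosphate pH 8, 0.1 mg/mL BSA, 2% DMSO, 37 °C. Fluorescence (ex 303/em 394 nm) read every 30 s for 10 min. No-enzyme background subtracted. IC50 from linear regression of log[I] vs % remaining activity; triplicates.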

human FAAH [3] = target: T2, human FAAH; test: Ki and kinact determination on FAAH; assay type: biochemical
Method in brief: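 Crude baculovirus-expressed recombinant FAAH (High Five cell S9 fraction in 50 mM Tris/HCl pH 8.0, 1 mM CHAPS, 10% glycerol). OMP (100 μM final) was mixed with a range of test compound concentrations and held 5 min at 37 °C.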

human sEH [4] = target: T1, human sEH; test: FRET-based displacement assay for inhibitor dissociation from sEH; assay type: binding
[5] = Cassette dosing pharmacokinetics in rats; assay type: in vivo; conditions: male, Sprague-Dawley, rat, whole blood, po, 1 mg/kg
Method in brief: (§1)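 Test compounds were given as a cassette cocktail at 1 mg/kg each, p.o. in PEG300, to groups of 4 rats or 4 mice. Blood was taken by tail vein at set intervals and group averages were used.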

[6] = Cassette dosing pharmacokinetics in mice; assay type: in vivo; conditions: male, Swiss Webster, mouse, whole blood, po, 1 mg/kg
Method in brief: as §1

serine hydrolases [7] = target: T5, serine hydrolases (Mus musculus, UniProt O08914); test: Activity-based protein profiling; assay type: biochemical; conditions: mouse brain tissue homogenate, inhibitor 20 µM
T5 sequence (O08914 1-579): T3 sequence (O08914 1-579)

serine hydrolases [8] = test: Activity-based protein profiling; assay type: biochemical, mouse; conditions: mouse liver tissue homogenate, inhibitor 20 µM

COc1ccc(NC(=O)N2CCC(Cc3cnc4ccccc4c3)CC2)cc1 [compound 5]
increase in activity/potency toward sEH (human sEH [1]): 5 fold

O=C(Nc1ccc(Cl)cc1)N1CCC(Cc2cnc3ccccc3c2)CC1 [compound 2]
decrease in activity/potency toward FAAH (human FAAH [2]): 3 fold

O=C(Nc1ccc(C(F)(F)F)cc1)N1CCC(Cc2cccc(Oc3ccc(C(F)(F)F)cn3)c2)CC1 [compound 13]
IC50 (mouse FAAH): > 10 µM
IC50 (rat FAAH): > 10 µM
Ki (human FAAH [3]): 0.037 µM
kinact (human FAAH [3]): 0.000317 s⁻¹
kinact/KI (human FAAH [3]): 500000 M⁻¹ s⁻¹
t1/2 (half-life on the enzyme) (human sEH [4]; human sEH): 9.9 min
koff (human sEH [4]; read-out: koff × 10^–3): 1.2 s⁻¹
AUC [5]: 740 nM·h
Cmax [5]: 0.066 µM
AUC [6]: 750 nM·h
Cmax [6]: 0.065 µM
intensity of the FAAH band (ABPP) (serine hydrolases [7]): does not appear to fully inhibit the band corresponding to FAAH
other serine hydrolase bands (ABPP) (serine hydrolases [8]): neither 11, 13, 14, 18, nor PF-3845 had any effect on the intensity of other bands

NC(=O)c1cccc(-c2cccc(OC(=O)NC3CCCCC3)c2)c1 [URB597, cyclohexyl carbamic acid 3′-carbamoyl-biphenyl-3-yl ester, reference compound]
intensity of the FAAH band (ABPP) (serine hydrolases [7]): reduced
other serine hydrolase bands (ABPP) (serine hydrolases [8]): reduced the intensity of a band around 62.5 kDa

O=C(Nc1ccccc1F)N1CCC(Cc2cnc3ccccc3c2)CC1 [compound 3]
decrease in activity/potency toward FAAH (human FAAH [2]): 3 fold

O=C(Nc1ccc(F)cc1)N1CCC(Cc2cnc3ccccc3c2)CC1 [compound 1]
increase in activity/potency toward sEH (human sEH [1]): 7 fold
decrease in activity/potency toward FAAH (human FAAH [2]): 5 fold

COc1ccc(NC(=O)N2CCC(Cc3ccc4ccccc4c3)CC2)cc1 [compound 8]
increase in activity toward FAAH (human FAAH [2]; compared to 5 (3-quinoline)): 4 fold
